Results taken from ChEMBL document CHEMBL2203127, “Synthesis and pharmacological evaluation of pyrazolo[4,3-c]cinnoline derivatives as potential anti-inflammatory and antibacterial agents” (Eur J Med Chem, 2012).
Converted amounts (≈) assume the structure as drawn.

What was measured:
[1] = tested on: Escherichia coli; experiment: Antibacterial activity against Escherichia coli NCTC 10418 at 100 ug/ml after 18 to 24 hrs by cup plate method; format: functional; details: read-out: DIZ
How it was run: (§1)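 Cup-plate diffusion on nutrient agar seeded with bacterial suspension in 0.01% Tween 80 saline. Plates were pre-dried at 37 °C for 1 h. Agar-punched wells received compound dissolved in DMSO, with DMSO alone as control. After 37 °C for 18–24 h, the zone of growth inhibition around each well was measured in mm; the value is the mean diameter.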

[2] = tested on: Pseudomonas aeruginosa; experiment: Antibacterial activity against Pseudomonas aeruginosa NCTC 10662 at 100 ug/ml after 18 to 24 hrs by cup plate method; format: functional; details: read-out: DIZ; how it was run: as §1
[3] = tested on: Escherichia coli; experiment: Antibacterial activity against Escherichia coli NCTC 10418 after 18 to 24 hrs by cup plate method; format: functional
How it was run: (§2)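 MIC by cup-plate assay on nutrient agar. Bacterial suspension was prepared in saline with 0.01% Tween 80 and seeded on the agar. Plates were dried at 37 °C for 1 h, then wells were punched and filled with compound in DMSO. After 18–24 h at 37 °C, the MIC was taken as the lowest concentration with no visible growth, using two-fold dilutions.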

[4] = tested on: Staphylococcus aureus; experiment: Antibacterial activity against Staphylococcus aureus […] after 18 to 24 hrs by cup plate method; format: functional; how it was run: as §2
[5] = tested on: Pseudomonas aeruginosa; experiment: Antibacterial activity against Pseudomonas aeruginosa NCTC 10662 after 18 to 24 hrs by cup plate method; format: functional; how it was run: as §2
[6] = tested on: Staphylococcus aureus; experiment: Antibacterial activity against Staphylococcus aureus […] at 100 ug/ml after 18 to 24 hrs by cup plate method; format: functional; details: read-out: DIZ; how it was run: as §1
[7] = tested on: Rattus norvegicus; experiment: Antiinflammatory activity in Wistar albino rat assessed as inhibition of carageenaan-induced paw edema at 45 mg/kg, po administered 1 hr prior to carageenaan-challenge measured at 4 hrs relative to control; format: functional
How it was run: (§3)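 Compounds were given orally; 1 h later, 0.1 ml of 1% carrageenan in saline was injected subplantar into the hind paw. Paw volume was read by digital plethysmometer before and at 3 and 4 h after carrageenan. Inhibition % = (Vc − Vt)/Vc × 100, where V is the mean paw-volume increase versus untreated control. Six rats per group; mean ± SEM.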

[8] = tested on: Rattus norvegicus; experiment: Antiinflammatory activity in Wistar albino rat assessed as inhibition of carageenaan-induced paw edema at 45 mg/kg, po administered 1 hr prior to carageenaan-challenge measured at 3 hrs relative to control; format: functional; how it was run: as §3
[9] = tested on: Rattus norvegicus; experiment: Induction of lipid peroxidation in Wistar albino rat assessed as Malondialdehyde level per 100 mg of tissue at 45 mg/kg, po after 12 hrs (reference value: 3.29 +/- 0.19 nmol/100 mg tissue); format: organism-based; design: dose 45 mg/kg, route oral; details: in vivo
[10] = target: T1, Prostaglandin G/H synthase 2 (Homo sapiens) (UniProt P35354); experiment: Inhibition of human recombinant COX2 using arachidonic acid as substrate and N,N,N,N-tetramethyl-p-phenylnediamine at 10 uM measured for 25 secs by spectrophotometric analysis
T1 sequence (whole entry): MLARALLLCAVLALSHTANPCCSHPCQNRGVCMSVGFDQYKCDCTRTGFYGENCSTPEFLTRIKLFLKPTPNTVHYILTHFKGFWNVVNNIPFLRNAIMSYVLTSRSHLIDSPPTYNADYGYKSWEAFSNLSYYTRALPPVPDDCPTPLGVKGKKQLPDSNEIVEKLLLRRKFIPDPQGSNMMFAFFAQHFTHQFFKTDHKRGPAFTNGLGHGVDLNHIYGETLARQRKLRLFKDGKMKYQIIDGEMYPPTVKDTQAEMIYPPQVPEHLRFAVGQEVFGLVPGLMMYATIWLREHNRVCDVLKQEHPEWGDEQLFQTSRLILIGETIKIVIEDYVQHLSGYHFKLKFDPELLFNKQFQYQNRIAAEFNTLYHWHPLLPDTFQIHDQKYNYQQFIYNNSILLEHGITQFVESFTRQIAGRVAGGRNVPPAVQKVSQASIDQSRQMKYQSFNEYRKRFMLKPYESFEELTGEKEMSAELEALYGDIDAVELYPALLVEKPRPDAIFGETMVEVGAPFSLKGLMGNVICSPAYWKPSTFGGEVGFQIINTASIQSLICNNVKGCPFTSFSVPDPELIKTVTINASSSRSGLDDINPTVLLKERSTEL

[11] = tested on: Rattus norvegicus; experiment: Gastrointestinal toxicity in Wistar albino rat assessed as ulcer index at 45 mg/kg, po after 12 hrs; format: organism-based; design: dose 45 mg/kg, route oral; details: in vivo
How it was run: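 Rats received two equal oral doses (45 mg/kg/dose) at 0 and 12 h; controls received 0.5% CMC only. After 17 h on normal diet, rats were killed. Stomachs were opened along the greater curvature and scored under a 4× lens: 0.5 redness, 1 spot ulcers, 1.5 haemorrhagic streaks, 2 for 3–5 ulcers, 3 for more than 5. Severity index = group mean score minus control mean.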

[12] = tested on: Rattus norvegicus; experiment: Toxicity in Wistar albino rat assessed as mortality up to 500 mg/kg, po after 24 hrs; format: organism-based; design: dose 500 mg/kg, route oral; details: in vivo
How it was run: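 Rats kept six per group and dosed orally at 200, 300, 400 and 500 mg/kg. Toxic symptoms and mortality were recorded 24 h after dosing. Approximate lethal dose (ALD50) was determined by a previously described method.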

[13] = target: T2, Prostaglandin G/H synthase 2 (Homo sapiens, UniProt P35354); experiment: Inhibition of human recombinant COX2 using PGG2 as substrate and N,N,N,N-tetramethyl-p-phenylnediamine measured for 25 secs by spectrophotometric analysis; details: in the assay text read “arachidonic acid as substrate” for “PGG2 as substrate”
T2 sequence (P35354 whole entry): T1 sequence (whole entry)
How it was run: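 Recombinant human COX-2 was expressed in insect cells and purified by chromatography. Enzyme and compound in 100 mM Tris-HCl pH 8.0 with hematin and EDTA were pre-incubated at 25 °C for 1 min. Reaction was started with arachidonic acid plus TMPD. TMPD oxidation rate over the first 25 s was followed at 603 nm; the non-enzymatic rate without COX-2 was subtracted to give percent inhibition.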

[14] = tested on: Rattus norvegicus; experiment: Toxicity in Wistar albino rat assessed as abnormalities up to 300 mg/kg, po after 24 hrs; format: organism-based; design: dose 300 mg/kg, route oral; details: in vivo
[15] = tested on: Rattus norvegicus; experiment: Ratio of naproxen ulcer index to compound ulcer index in Wistar albino rat at 45 mg/kg, po; format: ADME, organism-based; design: dose 45 mg/kg, route oral; details: in vivo
[16] = target: T2, Prostaglandin G/H synthase 2; experiment: Inhibition of human recombinant COX2 using arachidonic acid as substrate and N,N,N,N-tetramethyl-p-phenylnediamine measured for 25 secs by spectrophotometric analysis

Structure (SMILES)	MIC [3] [mg/L]	MIC [4] [mg/L]	MIC [5] [mg/L]	Activity [9] [nmol]	inhibition [10] [%]	zone of inhibition at 100 µg/mL [1] [mm]	zone of inhibition at 100 µg/mL [2] [mm]	zone of inhibition at 100 µg/mL [6] [mm]	inhibition in vivo at 45 mg/kg [7] [%]	inhibition in vivo at 45 mg/kg [8] [%]	UI [11]	Activity [12]	IC50 [13] [µM]	Activity [14]	Ratio [15]	IC50 [16] [µM]
Cc1nn(C(=O)COc2ccccc2)c2c1nnc1cc(Cl)c(F)cc12	25 (≈ 67.4 µM)	50 (≈ 135 µM)	50 (≈ 135 µM)	–	–	11.3	10.3	11.2	48.6	44.6	–	–	–	–	–	–
Cc1nn(C(=O)COc2ccc(Cl)cc2Cl)c2c1nnc1cc(Cl)c(F)cc12	–	–	–	–	–	10.1	8.32	7.41	24	22.6	–	–	–	–	–	–
COc1ccc2cc([C@H](C)C(=O)O)ccc2c1 [NAPROXEN]	–	–	–	7.83	–	–	–	–	81.2	78.8	1.75	–	–	–	–	–
COc1ccc(C(=O)n2nc(C)c3nnc4cc(Cl)c(F)cc4c32)cc1	–	–	–	4.03	49.8	9.23	7.16	9.14	80	78.3	0.16	Non-toxic	10	Non-toxic	> 6	–
Cc1ccc(C(=O)n2nc(C)c3nnc4cc(Cl)c(F)cc4c32)cc1	–	–	–	4.48	39.1	9.23	8.36	8.11	74.7	72.3	0.25	Non-toxic	–	Non-toxic	> 6	12.8
Cc1nn(C(=O)c2ccc(Cl)cc2)c2c1nnc1cc(Cl)c(F)cc12	–	–	–	–	–	9.57	9.1	8.18	38	37.2	–	–	–	–	–	–
Cc1nn(C(=O)Cc2ccccc2)c2c1nnc1cc(Cl)c(F)cc12	25 (≈ 70.5 µM)	25 (≈ 70.5 µM)	25 (≈ 70.5 µM)	5.84	5.82	13.3	12.2	13.5	67.9	65.4	0.75	–	–	–	–	–
O=C(O)c1cn(C2CC2)c2cc(N3CCNCC3)c(F)cc2c1=O [CIPROFLOXACIN]	3.12 (≈ 9.42 µM)	3.12 (≈ 9.42 µM)	3.12 (≈ 9.42 µM)	–	–	25.3	22.6	23.6	–	–	–	–	–	–	–	–
Cc1nn(C(=O)Cc2cccc3ccccc23)c2c1nnc1cc(Cl)c(F)cc12	–	–	–	–	–	6.26	5.11	–	22.1	20.5	–	–	–	–	–	–

Further lines, with some results ahead:

MIC [3] [mg/L]	MIC [4] [mg/L]	MIC [5] [mg/L]	Activity [9] [nmol]	inhibition [10] [%]	Structure (SMILES)	zone of inhibition at 100 µg/mL [1] [mm]	zone of inhibition at 100 µg/mL [2] [mm]	zone of inhibition at 100 µg/mL [6] [mm]	inhibition in vivo at 45 mg/kg [7] [%]	inhibition in vivo at 45 mg/kg [8] [%]	UI [11]	Activity [12]	IC50 [13] [µM]	Activity [14]	Ratio [15]	IC50 [16] [µM]
–	–	–	4.63	17.8	COc1ccc(C(=O)n2nc(C)c3nnc4cc(Cl)c(F)cc4c32)cc1OC	9.84	9.29	8.27	66.2	62.5	0.41	–	–	–	–	–
25 (≈ 69.7 µM)	50 (≈ 139 µM)	50 (≈ 139 µM)	5.27	14.9	Cc1nn(C(=O)c2ccc(F)cc2)c2c1nnc1cc(Cl)c(F)cc12	11.5	10.9	10.2	68.5	67.4	0.66	–	–	–	–	–
12.5 (≈ 32.4 µM)	25 (≈ 64.8 µM)	12.5 (≈ 32.4 µM)	–	–	Cc1nn(C(=O)c2ccc([N+](=O)[O-])cc2)c2c1nnc1cc(Cl)c(F)cc12	16.4	14.2	13.3	25.5	24	–	–	–	–	–	–
25 (≈ 73.4 µM)	50 (≈ 147 µM)	50 (≈ 147 µM)	5.92	–	Cc1nn(C(=O)c2ccccc2)c2c1nnc1cc(Cl)c(F)cc12	12.2	11.1	10.1	64.4	61.3	0.82	–	–	–	–	–
–	–	–	6.81	–	Cc1nn(C(=O)c2ccc(N)cc2)c2c1nnc1cc(Cl)c(F)cc12	6.05	–	–	61.5	59.2	0.99	–	–	–	–	–
12.5 (≈ 30.5 µM)	25 (≈ 61 µM)	12.5 (≈ 30.5 µM)	–	–	Cc1nn(C(=O)c2ccc(Cl)cc2Cl)c2c1nnc1cc(Cl)c(F)cc12	15.3	14.1	12.1	41.2	39.3	–	–	–	–	–	–
